Experimental data pooled from the literature.
Target: Cytoplasmic tyrosine-protein kinase BMX (BMX, Homo sapiens, UniProt P51813)

Structure (SMILES) | test | setting | endpoint | result
CNc1cc2c(Nc3cccc(Br)c3)ncnc2cn1 | enzyme activity, inhibitor | 0.5 µM | remaining activity | 93.9%
Cn1c2c(c3ccc(Cl)c(Cl)c31)C(C#N)C(C)(C)NC2=O (stereo not shown) | thermal stability, DSF | 10 µM | ΔTm | -0.1 °C
C=CC(=O)Nc1cc(Nc2nccc(Nc3cc(Cl)c(F)cc3C(C)(C)O)n2)c(OC)cc1N1CC[C@@H](N(C)C)C1 | enzyme activity, inhibitor | 1 µM | inhibition | 80%
N#CCCc1ccc2c(c1)-c1[nH]c3ccc([N+](=O)[O-])cc3c1CC(=O)N2 | cell-free assay | 0.5 µM | remaining signal | 99.5%
CN(c1ccnc(CNc2nc(Nc3ccc4c(c3)CC(=O)N4)ncc2C(F)(F)F)n1)S(C)(=O)=O | cell-free assay, competition with immobilised ligand | 1 µM | remaining binding | 80%
Cc1cc(NC(=O)c2cccc3cc(-c4cccc5[nH]nc(N)c45)ccc23)ccc1F | enzyme activity, inhibitor | 0.1 µM | activity vs control | 108%
CC/C(=N\NC(=O)NCc1cccc(O)c1)c1ccc(O)c(C)c1O | enzyme activity, inhibitor | 0.1 µM | inhibition | 3%
O=C(Nc1cnc(Oc2ccc(F)cc2)nc1)N1CCc2ncccc2[C@@H]1c1ccc(F)cc1 | cell-free assay, competition with immobilised ligand | 1 µM | remaining binding | 94%
CNC(=O)c1cc(Oc2ccc(NC(=O)Nc3ccc(Cl)c(C(F)(F)F)c3)cc2)ccn1 | enzyme activity, inhibitor | 0.3 µM | inhibition | -3%
FC(F)(F)c1ccc2c(c1)nc(-c1cccnc1)n2C1CC1 | cell-free assay, competition with immobilised ligand | 1 µM | remaining binding | 100%
Cn1c2c(Cl)c(Cl)ccc2c2cn[nH]c(=O)c21 | thermal stability, DSF | 10 µM | ΔTm | 0.4 °C
CN(C)C1CCN(CC#Cc2nn(C3CCCC3)c3nc(NCc4ccccc4)ncc23)C1 (stereo not shown) | enzyme activity, inhibitor, FRET | 10 µM | inhibition | 14%
O=C(NCc1ncc(C(F)(F)F)cc1Cl)c1ccc2c(c1)C1(CCS(=O)(=O)CC1)[C@H](C1CC1)N2S(=O)(=O)c1ccc(F)cc1 | cell-free assay, competition with immobilised ligand | 1 µM | remaining binding | 100%
O=C1c2ccccc2-c2n[nH]c3cccc1c23 | enzyme activity, inhibitor | 0.5 µM | activity vs control | 90.8%
O=C(Nc1cccnn1)N1CCC(=Cc2cccc(Oc3ccc(C(F)(F)F)cn3)c2)CC1 | cell-free assay, competition with immobilised ligand | 1 µM | remaining binding | 71%
COc1cc2ncnc(Nc3ccc(Oc4ccccc4)c(C)c3C)c2cc1OC | enzyme activity, inhibitor | 1 µM | inhibition | 1%

Structure (SMILES) | test | setting | endpoint | result
Cn1cncc1C1=CN(c2ncnc3[nH]cnc23)CCS1 | enzyme activity, inhibitor, radiometric | 2 µM | inhibition | 40%
CC(=O)N1CCC(c2ccc(C(=O)NC(=N)N)cc2C(F)(F)F)CC1 | cell-free assay, competition with immobilised ligand | 1 µM | remaining binding | 100%
COc1cc2nccc(Oc3ccc(NC(=O)c4c5n(n(-c6ccc(F)cc6)c4=O)CCCC5)cc3)c2cc1OC | enzyme activity, inhibitor | 0.1 µM | inhibition | 22%
Cc1ccc(Nc2nccc(N(C)c3ccc4c(C)n(C)nc4c3)n2)cc1S(N)(=O)=O | enzyme activity, inhibitor | 0.3 µM | inhibition | 8%
Cn1cc(Cl)c2c(Oc3c(F)cc(Nc4cc(Cl)nc(N)n4)cc3F)ccnc21 | cell-free assay, competition with immobilised ligand | 0.1 µM | remaining binding | 97%
C#Cc1cccc(Nc2ncnc3cc(OCCOC)c(OCCOC)cc23)c1 | cell-free assay | 0.5 µM | remaining signal | 100%
CCN(CC)CCNC(=O)c1c(C)[nH]c(/C=C2\C(=O)Nc3ccc(F)cc32)c1C | enzyme activity, inhibitor | 10 µM | inhibition | 41%
Oc1ccc(-c2nc(-c3ccncc3)c(-c3ccc(F)cc3)[nH]2)cc1 | cell-free assay | 0.5 µM | remaining signal | 93.9%
Cn1c2c(c3ccc(Cl)c(Cl)c31)C(C#N)C1(CCOCC1)NC2=O (stereo not shown) | thermal stability, DSF | 10 µM | ΔTm | -0.3 °C
C[S+]([O-])c1ccc(-c2nc(-c3ccncc3)c(-c3ccc(F)cc3)[nH]2)cc1 (stereo not shown) | cell-free assay | 0.5 µM | remaining signal | 94.4%
Cn1c2c(Cl)c(Cl)ccc2c2cc[nH]c(=O)c21 | thermal stability, DSF | 10 µM | ΔTm | 0 °C
FC(F)(F)c1ccc(/C=C/c2nc(COc3ccc(CCCCn4ccnn4)cc3)co2)cc1 | enzyme activity, inhibitor | 0.5 µM | remaining activity | 99%
O=C(Nc1ccc(Oc2ccc(F)cc2)cc1)N1CCc2ncccc2[C@H]1c1ccc(F)cc1 | cell-free assay, competition with immobilised ligand | 1 µM | remaining binding | 100%
CCC1(CC)NC(=O)c2c(c3ccc(Cl)c(Cl)c3n2C)C1C#N (stereo not shown) | thermal stability, DSF | 10 µM | ΔTm | 0.1 °C
C[C@@H](N)[C@H]1CC[C@H](C(=O)Nc2ccncc2)CC1 | enzyme activity, inhibitor | 0.5 µM | remaining activity | 91.2%
